Results on 8 molecules are retold here after ChEMBL document CHEMBL1122243, “5-p-benzoquinonyl-2'-deoxyuridine 5'-phosphate: a possible mechanism-based inhibitor of thymidylate synthetase” (J Med Chem, 1983).

The structures appear in SMILES notation.

Assay [1] addresses T1, Thymidylate synthase (Lactobacillus casei) (UniProt P00469).
T1 sequence (whole entry): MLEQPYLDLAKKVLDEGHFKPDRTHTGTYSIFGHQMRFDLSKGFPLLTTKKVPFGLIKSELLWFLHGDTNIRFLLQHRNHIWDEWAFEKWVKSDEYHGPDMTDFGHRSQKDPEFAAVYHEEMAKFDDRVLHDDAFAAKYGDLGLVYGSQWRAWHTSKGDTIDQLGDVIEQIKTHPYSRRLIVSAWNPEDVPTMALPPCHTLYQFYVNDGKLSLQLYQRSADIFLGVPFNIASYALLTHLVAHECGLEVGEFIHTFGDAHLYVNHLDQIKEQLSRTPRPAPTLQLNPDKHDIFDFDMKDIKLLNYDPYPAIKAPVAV
Nature of the assay: Inactivation of thymidylate synthetase measured as k2 at 7 pH 24 degrees Celsius temp. Particulars: Lacticaseibacillus casei.

Assay [2] deals with T1, Thymidylate synthase (Lactobacillus casei). As to the kind of experiment: Inactivation of thymidylate synthetase measured as k2 at 7 pH 4 degrees Celsius temp. Particulars: Lacticaseibacillus casei.
Assay [3] shares this target. Nature of the assay: Substrate concentration measured for Inactivation of thymidylate synthetase at a dose 2.0 pH 6.8, 30 degrees Centigrade. The settings on record: Lacticaseibacillus casei. Put shortly: (§1)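 Thymidylate synthetase from methotrexate-resistant Lactobacillus casei, activated by dialysis against 0.1 M potassium phosphate pH 6.8 with 50 mM mercaptoethanol, then freed of thiol on Sephadex G-25. Enzyme at 0.1–0.4 μM preincubated at 30 °C in 6 mM potassium phosphate pH 6.8, 3 mM MgCl2, 0.12 mM EDTA with inhibitor, with or without substrate for protection. Aliquots were taken over time and assayed.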

For assay [4] the target is unchanged. Nature of the assay: Substrate concentration measured for Inactivation of thymidylate synthetase at a dose 0.6, pH 6.8, 30 degrees Centigrade. Particulars: Lacticaseibacillus casei. In outline: as §1
Assay [5] has the same target. Nature of the assay: Inactivation of thymidylate synthetase measured as kobs at 0.6 pH 30 degrees Celsius temp. Particulars: Lacticaseibacillus casei. Put shortly: as §1
For assay [6] the target is unchanged. Nature of the assay: Inactivation of thymidylate synthetase measured as kobs at 2.0 pH 30 degrees Celsius temp. The settings on record: Lacticaseibacillus casei. Put shortly: as §1
For assay [7], the target named is T2, Thymidylate synthase (Lactobacillus casei, UniProt P00469).
T2 sequence (P00469 whole entry): T1 sequence (whole entry)
As to the kind of experiment: Inactivation of thymidylate synthetase measured asKi at 6.8 pH 30 degrees Celsius temp. More on the design: species or system Lacticaseibacillus casei. Put shortly: (§2)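 L. casei (methotrexate-resistant) thymidylate synthetase, activated in 50 mM 2-mercaptoethanol, then freed of thiol on Sephadex G-25 in 0.05 M phosphate pH 6.8; 0.1–0.4 μM enzyme preincubated at 30 °C with inhibitor in 6 mM potassium phosphate pH 6.8, 3 mM MgCl2, 0.12 mM EDTA. Aliquots at 0–50 s assayed 60 s with 50 μM [5-3H]dUMP; ln % activity vs time gives kobs.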

Assay [8] concerns the target T1, Thymidylate synthase (Lactobacillus casei). Nature of the assay: Inactivation of thymidylate synthetase measured as k2 at 6.8 pH 30 degrees Celsius temp. The settings on record: Lacticaseibacillus casei. In outline: as §2
Assay [9] shares this target. As to the kind of experiment: Inactivation of thymidylate synthetase measur as kcat at 6.8 pH 30 degrees Celsius temp. The settings on record: Lacticaseibacillus casei. In outline: as §1
Assay [10] shares this target. Nature of the assay: Substrate concentration measured for Inactivation of thymidylate synthetase at a dose 10.0 pH 6.8, 30 degrees Centigrade. Particulars: Lacticaseibacillus casei. Put shortly: as §1
For assay [11] the target is unchanged. As to the kind of experiment: Substrate concentration measured for Inactivation of thymidylate synthetase at a dose 5.56, pH 6.8, 30 degrees Centigrade. Particulars: Lacticaseibacillus casei. In outline:
as §1

For assay [12] the target is unchanged. As to the kind of experiment: Inactivation of thymidylate synthetase measured as kobs at a dose 10.0, pH 6.8, 30 degrees Centigrade. Particulars: Lacticaseibacillus casei. Put shortly:
as §1

For assay [13] the target is unchanged. As to the kind of experiment: Inactivation of thymidylate synthetase measured as kobs at a dose 5.56, pH 6.8, 30 degrees Centigrade. Particulars: Lacticaseibacillus casei. Put shortly:
as §1

Assay [14] has the same target. Nature of the assay: Inactivation of thymidylate synthetase measured as kobs at a dose 1.0 pH 6.8, 30 degrees Centigrade. The settings on record: Lacticaseibacillus casei. Put shortly: as §2
Assay [15] shares this target. As to the kind of experiment: Inactivation of thymidylate synthetase measured as kobs at a dose 10.0 pH 6.8, 30 degrees Centigrade. The settings on record: Lacticaseibacillus casei. Put shortly: as §2
For assay [16] the target is unchanged. Nature of the assay: Inactivation of thymidylate synthetase measured as kobs at a dose 3.0 pH 6.8, 30 degrees Centigrade. The settings on record: Lacticaseibacillus casei. In outline:
as §2

Assay [17] shares this target. As to the kind of experiment: Inactivation of thymidylate synthetase measured as kobs at a dose 30.0.0 pH 6.8, 30 degrees Centigrade. The settings on record: Lacticaseibacillus casei. In outline: as §2
Assay [18] has as its target T2, Thymidylate synthase. Nature of the assay: Inactivation of thymidylate synthetase measured as Ki at 6.8 pH 30 degrees Celsius temp. Set-up: species or system Lacticaseibacillus casei. Put shortly:
as §2

The target in assay [19] is T1, Thymidylate synthase (Lactobacillus casei). Nature of the assay: Inactivation of thymidylate synthetase measured as kcat at 6.8 pH 30 degrees Centigrade temp. The settings on record: Lacticaseibacillus casei. In outline: as §2

The molecule `NC(=O)CI` registered a k2 in assay [1] of 7 M⁻¹.
Molecule `CCN1C(=O)C=CC1=O` came in with a k2 in assay [2] of 13 M⁻¹.
As to `O=C1C=CC(=O)C=C1`, the Substrate in assay [3] and in [4] was 0 µM in each case. Also, the k obs was 0.0025 s⁻¹ in assay [5] and 0.0126 s⁻¹ in assay [6].
With `O=c1[nH]c(=O)n([C@H]2C[C@H](O)[C@@H](COP(=O)(O)O)O2)cc1[N+](=O)[O-]` [5-NITRO-DUMP], the Ki in assay [7] came out at 500 nM. Moreover, the k2 in assay [8] stood at 300000 M⁻¹ s⁻¹. This molecule came in with a k cat in [9] of 0.146 s⁻¹.
In the case of `O=C1C=CC(=O)C(c2cn([C@H]3C[C@H](O)[C@@H](CO)O3)c(=O)[nH]c2=O)=C1`, the Substrate in [10] and in assay [11] was 0 µM throughout. The k obs in assay [12] came to 0.0048 s⁻¹; in assay [13], 0.0029 s⁻¹.
In [8], `O=C1C=CC(=O)C(c2ccccc2)=C1` registered a k2 of 2600. The k obs was 0.0034 s⁻¹ in assay [14], 0.025 s⁻¹ in assay [15], 0.007 s⁻¹ in assay [16] and 0.078 s⁻¹ in assay [17].
In turn, `O=C(CBr)c1cn([C@H]2C[C@H](O)[C@@H](COP(=O)(O)O)O2)c(=O)[nH]c1=O` gave a Ki in [18] of 4000 nM. Besides, in [8], the k2 amounted to 600 M⁻¹ s⁻¹. In addition, in assay [19], the k cat was determined as 0.0025 s⁻¹.
Turning to `O=C(CBr)c1cn(C2CC(O)C(OP(=O)(O)O)O2)c(=O)[nH]c1=O` (centres undefined), the Ki in assay [7] was found to be 2000 nM. The same molecule came in with a k2 in assay [8] of 32000. Besides, the k cat in assay [19] amounted to 0.065 s⁻¹.
